We go through one compound from ChEMBL document CHEMBL4308887, “Synthesis and biological evaluation of clovamide analogues with catechol functionality as potent Parkinson's disease agents in vitro and in vivo” (Bioorg Med Chem Lett, 2019).

Activity calls are given as the source filed them. The rule behind the calls is not given here.

Data set [1] deals with Mus musculus. Kind of data set: Anti-parkinson's activity in MPTP-induced C57Bl/6 mouse model of Parkinson's disease assessed as reduction in MDA level in striatum administered intragastrically pretreated for 10 days followed by MPTP challenge measured 10 days post MPTP addition by thiobarbituric acid method. The data set is classed as functional, organism-based. The method, boiled down: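 Striatum and SNpc from MPTP-treated mice dosed orally with 1 at 10 or 20 mg/kg. MDA level and SOD activity measured. Mean ± S.D., n = 6 mice/group.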

Data set [2] has as its system SH-SY5Y. Nature of the data set: Neuroprotection against H2O2-induced cell death in human SH-SY5Y cells assessed as cell viability at 10 uM preincubated for 6 hrs followed by H2O2 addition and measured after 24 hrs in presence of PI3K/Akt/mTOR inhibitor rapamycin by MTT assay relative to control. The data set is classed as functional. As to conditions: read-out: Activity. Put shortly: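 SH-SY5Y cells preincubated 1 h with LY294002 (5 μM) or rapamycin (100 nM). Then 1 (10 μM) for 6 h, then 600 μM H₂O₂. Viability by MTT. Mean ± S.E.M., three independent experiments.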
Background: Tetrazolium assays rely on reduction of a dye to a coloured formazan, in cell work by metabolically active cells.

The test system of data set [3] is SH-SY5Y. Kind of data set: Protection against H2O2-induced apoptosis in human SH-SY5Y cells assessed as early apoptotic cells at 1 uM preincubated for 6 hrs followed by H2O2 addition and measured after 24 hrs by Annexin V-FITC/propidium iodide staining based flow cytometry (reference value: 6.6%). The data set is classed as functional. A general note: A flow cytometer gives signals particle by particle.

The subject of data set [4] is SH-SY5Y. Kind of data set: Protection against H2O2-induced oxidative stress in human SH-SY5Y cells assessed as reduction in MDA level preincubated for 6 hrs followed by H2O2 addition and measured after 24 hrs by thiobarbituric acid method. The data set is classed as functional, cell-based. Put shortly:
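Cellular SOD activity (units) and MDA content (μmol/g) measured in SH-SY5Y after pretreatment (1, 10 μM) and 600 μM H₂O₂. Mean ± S.E.M. of three independent experiments.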

Data set [5] is described as follows: Activation of PI3K/Akt/mTOR signaling in human SH-SY5Y cells assessed as up regulation of H2O2-induced HO-1 expression at 10 uM preincubated for 6 hrs followed by H2O2 addition and after 24 hrs in presence of PI3K/Akt/mTOR inhibitor LY294002 by Western blot analysis. The data set is classed as cell-based. Put shortly: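 SH-SY5Y cells preincubated 1 h with one inhibitor: SB203580 10 μM, LY294002 5 μM, U0126 10 μM, SP600125 5 μM or rapamycin 100 nM. Then 1 (10 μM) for 6 h, then 600 μM H₂O₂. HO-1 measured by western blot and densitometry. Mean ± S.E.M., three independent experiments.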

Data set [6] concerns SH-SY5Y. Nature of the data set: Neuroprotection against H2O2-induced cell death in human SH-SY5Y cells preincubated for 6 hrs followed by H2O2 addition and measured after 24 hrs by MTT assay. The data set is classed as functional, cell-based. The method, boiled down:
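Primary screen at 100 μM, then dose-response. SH-SY5Y cells pretreated, then exposed to 600 μM H₂O₂ (the level chosen from a 100–1000 μM, 24 h viability titration). EC₅₀ is the concentration giving 50% of maximal effect. N-acetyl-L-cysteine served as positive control. DMSO below 0.1%. Mean ± S.E.M. of three experiments.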

Data set [7] has as its system Mus musculus. Kind of data set: Anti-parkinson's activity in MPTP-induced C57Bl/6 mouse model of Parkinson's disease assessed as decrease in ratio of Bax/Bcl2 expression in striatum at 10 to 20 mg/kg, ig pretreated for 10 days followed by MPTP challenge measured 10 days post MPTP addition by Western blot analysis. The data set is classed as functional, organism-based. (A western blot detects proteins with antibodies after separation by electrophoresis.)

For data set [8], the system named is SH-SY5Y. Kind of data set: Neuroprotection against H2O2-induced cell death in human SH-SY5Y cells assessed as cell viability at 1 uM preincubated for 6 hrs followed by H2O2 addition and measured after 24 hrs by MTT assay relative to control. The data set is classed as functional. As to conditions: read-out: Activity. The method, boiled down: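 SH-SY5Y cells pretreated with 1 at 1 or 10 μM, then exposed to 600 μM H₂O₂. Viability by MTT, expressed as % of control. DMSO below 0.1%. Mean ± S.E.M. of three independent experiments.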

Data set [9] concerns Mus musculus. Kind of data set: Anti-parkinson's activity in MPTP-induced C57Bl/6 mouse model of Parkinson's disease assessed as restoration of motor ability by measuring increase in time spent on rota-rod at 10 to 20 mg/kg, ig pretreated for 10 days followed by MPTP challenge measured 4 to 72 hrs post MPTP addition for 3 mins by rota rod test. The data set is classed as functional, organism-based. Put shortly: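 MPTP-intoxicated mice given 1 orally at 10 or 20 mg/kg. Time retained on a rotating rod recorded 4, 24, 48 and 72 h after MPTP. Mean ± S.D., n = 6 mice/group.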

Data set [10] relates to SH-SY5Y. Nature of the data set: Neuroprotection against H2O2-induced toxicity in human SH-SY5Y cells assessed as decrease in LDH release preincubated for 6 hrs followed by H2O2 addition and measured after 24 hrs. The data set is classed as functional, cell-based. Put shortly:
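Cells pretreated with test agent (1 or 10 μM), then 600 μM H₂O₂; plasma membrane damage read as LDH leakage into medium (U/L). DMSO below 0.1% in all groups. Mean ± S.E.M. of three independent experiments.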

Data set [11] can be described thus: Oral bioavailability in Sprague-Dawley rat at 25 mg/kg by LC-MS/MS analysis. The data set is classed as ADME, organism-based. As to conditions: in vivo. The method, boiled down:
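Male Sprague–Dawley rats (n = 3) dosed i.v. 5 mg/kg (5% DMSO, 2% F68, 93% saline) or p.o. 25 mg/kg (0.5% methylcellulose, 1% Tween 80). Orbital blood at 0.083–24 h (12 points). Plasma concentration–time profiles gave Cl, Vdss, AUC, T1/2, Tmax, Cmax, MRT and absolute F.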

Data set [12] can be described thus: Activation of PI3K/Akt/mTOR signaling in human SH-SY5Y cells assessed as up regulation of HO-1 expression at 10 uM after 24 hrs by Western blot analysis relative to control. The data set is classed as cell-based. Put shortly: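 HO-1 western blot in SH-SY5Y cells incubated 24 h with 1 at 0.1, 1 or 10 μM, without H₂O₂. Band densitometry expressed as % of control. Mean ± S.E.M. from three independent experiments.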

Data set [13] has as its system Mus musculus. Kind of data set: Anti-parkinson's activity in MPTP-induced C57Bl/6 mouse model of Parkinson's disease assessed as increase in tyrosine hydroxylase expression in substantia nigra at 10 to 20 mg/kg, ig pretreated for 10 days followed by MPTP challenge measured 10 days post MPTP addition by DAB staining based immunohistochemistry method. The data set is classed as functional, organism-based. The method, boiled down: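 Tissue taken 10 days after MPTP injection from mice dosed orally with 1 (10 or 20 mg/kg). TH in SNpc and striatum by western blot, and by DAB immunostaining. Three of the mice per group analysed. Mean ± S.D., n = 6 mice/group.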

A short description of data set [14]: AUC (0 to infinity) in Sprague-Dawley rat at 5 mg/kg, iv by LC-MS/MS analysis. Further details: dose 5 mg/kg, route intravenous, time infinity. The data set is classed as ADME, organism-based. As to conditions: in vivo. The method, boiled down:
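Single intravenous 5 mg/kg dose in 5% DMSO + 2% F68 + 93% saline to male Sprague–Dawley rats (n = 3). Orbital blood samples (100-200 μL) were taken at 12 points over 24 h (0.083 to 24 h). AUC0-∞ was derived from the plasma concentration–time curve and given as mean ± SD.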

The test system of data set [15] is SH-SY5Y. Nature of the data set: Protection against H2O2-induced apoptosis in human SH-SY5Y cells assessed as late apoptotic cells at 1 uM preincubated for 6 hrs followed by H2O2 addition and measured after 24 hrs by Annexin V-FITC/propidium iodide staining based flow cytometry (reference value: 3.5%). The data set is classed as functional.

For orientation: EC50 means the concentration that produces a half-maximal response. A higher EC50 goes with a less potent agent. Usually bioavailability stands for the share of a dose that reaches the circulation, judged against a reference dose that is usually intravenous. A higher bioavailability goes with good availability. As usually defined, the AUC(0-inf) is the area under the concentration-time curve extrapolated to infinity. Consider `COC(=O)[C@H](Cc1ccccc1)NC(=O)/C=C/c1ccc(O)c(O)c1` [N-CAFFEOYL-PHENYLALANINE METHYL ESTER], for which the Activity entry was “Dose-dependent effect” with Mus musculus [1]; 6.3% with SH-SY5Y [3]; “Dose-dependent effect” in the data set on SH-SY5Y [4]; “Dose-dependent effect” in the data set on SH-SY5Y [10]; 206% in data set [12]; 3.9% in the data set on SH-SY5Y [15]. The viability at 10 µM in the data set on SH-SY5Y [2] stood at 65.9%. In addition, in data set [5], the result was inactive. The compound further had a 50% effective concentration (EC50) in the data set with SH-SY5Y [6] of 4.26 µM. Moreover, the outcome with Mus musculus [7], in the data set on Mus musculus [9] and with Mus musculus [13] was Active. In the data set on SH-SY5Y [8], the viability at 1 µM was 68.3%. This compound returned a bioavailability in data set [11] of 15.2%. This compound returned an AUC(0-inf) in data set [14] of 3270 ng·h/mL.
